Measured values as given in publication PMC10288500 (ACS Bio & Med Chem Au, 2023).

Legend:
HEK293 cells = assay: MTT cytotoxicity assay; format: cell-based; settings: 0.0001 nM–10 μM, 24 h
In short: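 HEK293 plated at 7500 cells/well and grown 24 h at 37 °C, 5% CO2. Exposed to compound 0.0001 nM–10 μM for 24 h at 37 °C. Viability read by MTT on a multimode plate reader.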

[1] = tested on: IL-1α-induced NF-κB activation; assay: IL-1α-induced NF-κB activation assay; format: cell-based; settings: HEK293 cells, IL-1α 10 ng/mL, 0.01 to 500 nM, 24 h
In short: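 HEK293 cells were transfected with NF-κB firefly/Renilla luciferase reporters and replated next day at 7500 cells/well in phenol red–free DMEM. Compound 0.01–500 nM or DMSO was incubated with or without IL-1α 10 ng/mL for 24 h at 37 °C. Sequential firefly and Renilla luminescence read with Dual-Glo reagents. Means ± SD of three experiments.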

[2] = Solubility by dynamic light scattering; format: physicochemical
TNFR1 = molecular target: T1, TNFR1 (Homo sapiens, UniProt P19438); assay: IκB degradation assay; format: cell-based; settings: HEK293 cells, 0.01 to 500 nM
T1 sequence (P19438 30-455): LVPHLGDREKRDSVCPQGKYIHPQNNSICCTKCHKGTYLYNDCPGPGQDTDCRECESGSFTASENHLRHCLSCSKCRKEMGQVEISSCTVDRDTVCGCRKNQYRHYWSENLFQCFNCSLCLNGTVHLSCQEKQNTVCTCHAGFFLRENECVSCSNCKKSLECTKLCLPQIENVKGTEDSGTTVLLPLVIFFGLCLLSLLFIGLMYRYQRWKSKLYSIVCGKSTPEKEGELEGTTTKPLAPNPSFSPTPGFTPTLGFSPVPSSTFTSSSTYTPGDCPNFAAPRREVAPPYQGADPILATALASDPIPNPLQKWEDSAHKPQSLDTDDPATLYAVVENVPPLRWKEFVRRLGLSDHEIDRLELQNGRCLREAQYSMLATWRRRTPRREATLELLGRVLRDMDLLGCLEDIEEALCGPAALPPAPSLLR
In short: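 HEK293 seeded at 0.4 million/mL in six-well plates overnight, then given compound 0.01–500 nM or DMSO for 2 h, then TNF 10 ng/mL for 30 min. Lysis in native buffer with protease inhibitor, 30 min on ice; BCA. 80 μg protein run on SDS–PAGE, immunoblotted for IκBα and β-actin. Bands quantified by densitometry (n = 3).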

TNFR2 = molecular target: T2, TNFR2 (Homo sapiens, UniProt P20333); assay: RelB transcription factor activity assay; format: cell-based; settings: HUVEC cells, 250 nM, densitometry
T2 sequence (P20333 23-461): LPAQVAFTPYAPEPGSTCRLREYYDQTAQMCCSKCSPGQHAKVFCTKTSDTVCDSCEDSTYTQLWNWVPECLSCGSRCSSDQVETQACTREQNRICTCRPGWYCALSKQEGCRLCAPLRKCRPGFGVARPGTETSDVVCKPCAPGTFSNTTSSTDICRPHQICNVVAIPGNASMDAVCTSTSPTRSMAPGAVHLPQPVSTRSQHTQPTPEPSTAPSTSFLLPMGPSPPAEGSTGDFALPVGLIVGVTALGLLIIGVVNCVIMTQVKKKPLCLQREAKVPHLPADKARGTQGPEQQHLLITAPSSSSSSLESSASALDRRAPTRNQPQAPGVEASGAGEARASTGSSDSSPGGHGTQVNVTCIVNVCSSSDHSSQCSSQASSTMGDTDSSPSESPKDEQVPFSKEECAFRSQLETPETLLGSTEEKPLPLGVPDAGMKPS
In short: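 HUVEC grown on gelatin-coated dishes in EGM-2 with 2% FBS, plated 1 million/well overnight, then transfected with 0.5 μg membrane TNF plasmid. After 6 h, medium replaced and compound (250 nM) added overnight. Lysates in native buffer, BCA, SDS–PAGE, immunoblotted for RelB; bands quantified by densitometry.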

TRADD = assay: TRADD-induced NF-κB activation assay; format: cell-based; settings: HEK293 cells overexpressing TRADD, 0.01 to 500 nM, without TNF
In short: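 HEK293 (0.8 million/well, six-well) transfected with 1 μg NF-κB firefly reporter, 0.1 μg Renilla reporter, 1 μg TRADD plasmid and 0.4 μg empty vector (2.5 μg total); controls received empty vector instead of TRADD. Replated at 7500 cells/well after 3 h. Compound 0.01–500 nM or DMSO added 5 h later. Dual luciferase read 24 h post-treatment. Means ± SD, three experiments.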

TNF = settings: read-out: EC50, inhibition of NF-κB; cited from earlier work

SMILES | cytotoxicity (MTT) (HEK293 cells) | effect on IL-1α-induced NF-κB activation [1] | aggregation by DLS at 200 μM [2] | extent of inhibition of TNF-induced IκB degradation (TNFR1) | effect on membrane TNF-TNFR2-induced activation of RelB (TNFR2) | effect on TRADD-induced NF-κB activation (TRADD) | EC50 (TNF)
COc1cc(C(=O)NS(=O)(=O)c2ccccc2C)ccc1Cc1cn(C)c2ccc(NC(=O)OC3CCCC3)cc12 [zafirlukast] | No appreciable cytotoxicity | failed to mitigate | aggregation | partially inhibited | minimal effect | little effect | 
Cc1ccc(C)c(Cn2c(C(O)c3ccncc3)nc3ccc(-c4cnn(C)c4)cc32)c1 (stereo not shown) [UCB-9260] |  |  |  |  |  |  | 250 nM
